In PMC11956937 (bioRxiv, 2025):

Key:
human TOP3B = human TOP3B (Homo sapiens, UniProt O95985); test: Inhibition of human TOP3B relaxation of supercoiled DNA; format: biochemical; conditions: for Inhibition of the DNA relaxation activity of human TOP3B: tested at up to 200 μM concentration
Outline: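 TOP3B (Sf9-expressed, GST/gel-filtration purified) and E. coli-expressed His-TDRD3 each at 18 nM, then DMSO or test compound, then 500 ng supercoiled pBAD/Thio plasmid; 20 mM HEPES-KOH pH 7.5, 5 mM MgCl2, 1 mM DTT, 0.1 mg/ml BSA; 37 ℃, 1 h. SDS/proteinase K stop; 1% agarose with 5 μg/mL chloroquine, SYBR Gold. Relaxed DNA gives % inhibition vs DMSO; 200 μM screen, IC50 from serial dilutions, 3–4 repeats.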

human TOP1 = molecular target: T1, human TOP1 (Homo sapiens, UniProt P11387); test: Inhibition of human TOP1 relaxation activity; format: biochemical; conditions: comparison of IC50 values for TOP3B and TOP1 relaxation
T1 sequence (P11387 1-765): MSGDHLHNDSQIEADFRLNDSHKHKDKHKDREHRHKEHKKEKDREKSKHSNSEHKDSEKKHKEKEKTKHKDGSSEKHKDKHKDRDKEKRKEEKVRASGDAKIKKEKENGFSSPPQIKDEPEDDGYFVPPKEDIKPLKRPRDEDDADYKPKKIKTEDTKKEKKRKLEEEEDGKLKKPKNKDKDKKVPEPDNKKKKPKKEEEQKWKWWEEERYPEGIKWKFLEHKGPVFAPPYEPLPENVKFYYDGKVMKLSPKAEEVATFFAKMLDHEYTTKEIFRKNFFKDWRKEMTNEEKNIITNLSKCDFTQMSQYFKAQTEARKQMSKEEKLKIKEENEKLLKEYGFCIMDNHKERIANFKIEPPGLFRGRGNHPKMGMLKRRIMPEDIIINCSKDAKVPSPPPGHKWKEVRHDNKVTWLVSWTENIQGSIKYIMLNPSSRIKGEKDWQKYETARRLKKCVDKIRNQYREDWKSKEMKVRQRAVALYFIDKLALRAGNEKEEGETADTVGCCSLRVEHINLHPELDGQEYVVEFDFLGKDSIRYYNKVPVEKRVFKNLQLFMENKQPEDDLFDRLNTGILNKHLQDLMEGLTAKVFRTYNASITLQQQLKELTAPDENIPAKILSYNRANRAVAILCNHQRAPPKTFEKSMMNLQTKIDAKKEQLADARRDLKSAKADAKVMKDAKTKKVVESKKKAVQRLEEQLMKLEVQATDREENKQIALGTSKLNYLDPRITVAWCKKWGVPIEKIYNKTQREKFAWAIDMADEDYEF
Outline: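 Recombinant human TOP1 expressed in S. cerevisiae EKY3, 1 unit, with 200 ng supercoiled pBAD/Thio plasmid in 10 mM Tris-HCl pH 8.0, 150 mM NaCl, 1 mM EDTA, 0.1 mM spermidine, 0.1 mg/mL BSA, 5% glycerol; 37 °C, 30 min; SDS stop. Run on 1% agarose in TAE, 20 h at 25 V; ethidium bromide stain. Remaining supercoiled DNA quantified as % inhibition vs DMSO; TOP1 IC50 compared with TOP3B IC50.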

Chain of human TOP3B (O95985 whole entry): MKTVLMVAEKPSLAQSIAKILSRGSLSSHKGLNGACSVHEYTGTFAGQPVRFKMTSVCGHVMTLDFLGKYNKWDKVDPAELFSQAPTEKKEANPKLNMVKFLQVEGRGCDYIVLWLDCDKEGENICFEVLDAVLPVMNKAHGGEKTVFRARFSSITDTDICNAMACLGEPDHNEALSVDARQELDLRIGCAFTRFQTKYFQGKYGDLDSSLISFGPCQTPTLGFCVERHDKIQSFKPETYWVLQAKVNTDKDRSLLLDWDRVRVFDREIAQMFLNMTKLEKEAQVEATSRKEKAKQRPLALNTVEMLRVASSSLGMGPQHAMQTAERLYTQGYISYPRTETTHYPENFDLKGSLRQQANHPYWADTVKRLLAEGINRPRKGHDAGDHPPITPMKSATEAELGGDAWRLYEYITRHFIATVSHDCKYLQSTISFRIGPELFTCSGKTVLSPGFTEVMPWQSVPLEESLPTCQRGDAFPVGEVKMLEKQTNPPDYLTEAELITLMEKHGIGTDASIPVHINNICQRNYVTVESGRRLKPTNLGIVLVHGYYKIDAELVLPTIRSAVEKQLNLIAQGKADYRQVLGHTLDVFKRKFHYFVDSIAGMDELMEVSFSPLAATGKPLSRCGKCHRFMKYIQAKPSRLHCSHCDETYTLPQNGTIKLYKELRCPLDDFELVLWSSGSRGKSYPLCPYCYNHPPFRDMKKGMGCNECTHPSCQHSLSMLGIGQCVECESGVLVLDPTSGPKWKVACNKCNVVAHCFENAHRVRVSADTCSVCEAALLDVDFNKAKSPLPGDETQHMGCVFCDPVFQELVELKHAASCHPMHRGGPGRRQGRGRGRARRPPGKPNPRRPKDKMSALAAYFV
Chain of human TOP3B (Q9H7E2 whole entry partner): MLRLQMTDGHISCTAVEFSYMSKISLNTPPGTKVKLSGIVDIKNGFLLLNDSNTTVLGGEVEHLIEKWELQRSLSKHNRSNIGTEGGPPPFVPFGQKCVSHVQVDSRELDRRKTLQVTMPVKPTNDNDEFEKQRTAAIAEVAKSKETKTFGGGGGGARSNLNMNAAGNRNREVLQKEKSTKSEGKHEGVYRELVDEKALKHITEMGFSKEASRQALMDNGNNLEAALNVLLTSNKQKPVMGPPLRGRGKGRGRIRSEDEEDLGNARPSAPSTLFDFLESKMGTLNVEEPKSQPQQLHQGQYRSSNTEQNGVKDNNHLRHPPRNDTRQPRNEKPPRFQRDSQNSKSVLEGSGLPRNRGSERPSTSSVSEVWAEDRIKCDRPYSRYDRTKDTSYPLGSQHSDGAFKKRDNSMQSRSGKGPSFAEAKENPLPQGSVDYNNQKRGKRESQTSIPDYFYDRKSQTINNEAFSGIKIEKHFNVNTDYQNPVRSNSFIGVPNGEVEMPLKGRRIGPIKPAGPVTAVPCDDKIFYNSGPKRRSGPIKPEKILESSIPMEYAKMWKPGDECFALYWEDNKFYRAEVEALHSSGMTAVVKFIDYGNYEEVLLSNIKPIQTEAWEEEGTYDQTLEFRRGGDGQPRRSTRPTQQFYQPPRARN

IC50 (human TOP3B) [µM]	SMILES	Inhibition of the DNA relaxation activity of human TOP3B (human TOP3B)	Selectivity for inhibition of human TOP3B versus TOP1 (human TOP1)
	Cc1cn(-c2cc(NC(=O)c3ccc(C)c(Nc4nccc(-c5cnccn5)n4)c3)cc(C(F)(F)F)c2)cn1 [radotinib]	Inhibition was observed only for bemcentinib	
	CN1CCN(C2CCN(C(=O)Nc3cc(Oc4ccc(NC(=O)C5(C(=O)Nc6ccc(F)cc6)CC5)c(F)c4)ccn3)CC2)CC1 [golvatinib]	Inhibition was observed only for bemcentinib	
34.3	Nc1nc(Nc2ccc3c(c2)CC[C@@H](N2CCCC2)CC3)nn1-c1cc2c(nn1)-c1ccccc1CCC2 [bemcentinib]	Inhibition was observed	inhibits TOP3B with greater potency than TOP1
	Cc1cn(-c2cc(NC(=O)c3ccc(C)c(Nc4nccc(-c5cccnc5)n4)c3)cc(C(F)(F)F)c2)cn1 [nilotinib]	Inhibition was observed only for bemcentinib	
	Cc1cc(Nc2ncnc3ccc(NC4=NC(C)(C)CO4)cc23)ccc1Oc1ccn2ncnc2c1 [tucatinib]	Inhibition was observed only for bemcentinib	
	CNC(=O)c1cc(Oc2ccc(NC(=O)Nc3cc(C(C)(C)C)nn3-c3ccc4ncccc4c3)c(F)c2)ccn1 [rebastinib]	Inhibition was observed only for bemcentinib	
